{"data": "Measurements from different studies", "PGR": "Progesterone receptor (PGR, Homo sapiens, UniProt P06401)", "MMP13": "Collagenase 3 (MMP13, Homo sapiens, UniProt P45452)", "note": "Lines come from different studies, so protocols differ."}
{"SMILES": "c1ccc(C(NCCNC(c2ccccc2)c2ccccc2)c2ccccc2)cc1", "target": "Adenosine receptor A2b (ADORA2B, Homo sapiens, UniProt P29275)", "effect on": "cell-free assay", "concentration": "10 µM", "inhibition [%]": -2}
{"SMILES": "CN(CCN1CCC(OC(=O)Nc2ccccc2-c2ccccc2)CC1)C(=O)c1ccc(CN2CCC(C(N)=O)CC2)cc1", "target": "PGR", "effect on": "ligand displacement", "technique": "radioligand", "concentration": "1 µM", "inhibition [%]": 0}
{"SMILES": "COc1cc(Nc2ncc(F)c(Nc3ccc4c(n3)NC(=O)C(C)(C)O4)n2)cc(OC)c1OC", "target": "Calcium/calmodulin-dependent protein kinase type II subunit gamma (CAMK2G, Homo sapiens, UniProt Q13555)", "effect on": "binding", "technique": "competition with immobilised ligand", "concentration": "10 µM", "inhibition [%]": 47}
{"SMILES": "CCOC(=O)c1ccc(OC(=O)CCCCCNC(=N)N)cc1", "target": "MMP13", "effect on": "enzyme activity", "action": "inhibitor", "concentration": "10 µM", "inhibition [%]": 13}
{"SMILES": "COc1ccc(N=Nc2ccc3[nH]cc(CCN(C)C)c3c2)cc1", "target": "5-hydroxytryptamine receptor 4 (HTR4, Homo sapiens, UniProt Q13639)", "effect on": "ligand displacement", "technique": "radioligand", "concentration": "10 µM", "inhibition [%]": "< 50"}
{"SMILES": "O=C(Nc1cccnn1)N1CCN([C@@H]2CCOc3cc(C(F)(F)F)ccc32)CC1", "target": "Prostaglandin E2 receptor EP2 subtype (PTGER2, Homo sapiens, UniProt P43116)", "effect on": "cell-free assay", "concentration": "20 µM", "inhibition [%]": -13}
{"SMILES": "C#Cc1n[nH]c2c(-c3cn([C@@H](C)c4ccccc4)c(=O)[nH]c3=O)cc(F)cc12", "target": "Dual specificity protein kinase CLK2 (CLK2, Homo sapiens, UniProt P49760)", "effect on": "enzyme activity", "action": "inhibitor", "concentration": "0.1 µM", "inhibition [%]": 3.8}
{"SMILES": "COc1ccc(S(=O)(=O)N2CCCCC2)cc1C", "target": "PGR", "effect on": "ligand displacement", "technique": "radioligand", "concentration": "10 µM", "inhibition [%]": "< 30"}
{"SMILES": "COc1ccc2[nH]c(C(O)c3ccc(Cl)cc3)c(CCNC(C)=O)c2c1 (centres unmarked)", "target": "Calmodulin-1 (CALM1, Homo sapiens, UniProt P0DP23)", "effect on": "enzyme activity", "action": "inhibitor", "concentration": "50 µM", "inhibition [%]": "40 to 50"}
{"SMILES": "Cn1cc(-c2cc(F)cc(N3CCn4c(cc5c4CCCC5)C3=O)c2CO)cc(Nc2ccc(N3CCN(C4COC4)CC3)cn2)c1=O", "target": "Tyrosine-protein kinase Tec (TEC, Homo sapiens, UniProt P42680)", "effect on": "enzyme activity", "action": "inhibitor", "concentration": "0.1 µM", "inhibition [%]": -3}
{"SMILES": "C#Cc1n[nH]c2c(-c3cn([C@@H](C)c4ccccn4)c(=O)[nH]c3=O)cc(F)cc12", "target": "Serine/threonine-protein kinase Sgk1 (SGK1, Homo sapiens, UniProt O00141)", "effect on": "enzyme activity", "action": "inhibitor", "concentration": "0.1 µM", "inhibition [%]": -0.7}
{"SMILES": "N=C(N)c1ccc2cc(OC(=O)c3ccc(N=C(N)N)cc3)ccc2c1", "target": "MMP13", "effect on": "enzyme activity", "action": "inhibitor", "concentration": "10 µM", "inhibition [%]": 75}
{"SMILES": "C[C@H](C(=O)N[C@H]1COc2ccccc2[C@@H]1S(C)(=O)=O)c1ccc(F)cc1", "target": "MMP13", "effect on": "enzyme activity", "action": "inhibitor", "concentration": "10 µM", "inhibition [%]": -4}
{"SMILES": "CC(C)C[C@H](NC(=O)[C@H](Cc1ccccc1)NC(=O)c1cnccn1)B(O)O", "target": "Chymase (CMA1, Homo sapiens, UniProt P23946)", "effect on": "enzyme activity", "action": "inhibitor", "concentration": "33 µM", "inhibition [%]": 84.2}
